Measured values from ChEMBL document CHEMBL4007404, “Identification of High-Potency Human TLR8 and Dual TLR7/TLR8 Agonists in Pyrimidine-2,4-diamines” (J Med Chem, 2017).
Activity calls are given as the source filed them.

Experiments:
Format in all cases: cell-based
[1] = molecular target: Toll-like receptor 2 (Homo sapiens) (UniProt O60603); test: Activity at human TLR2 expressed in HEK293 cells co-expressing secreted alkaline phosphatase assessed as induction of NF-kappaB/AP-1 promoter activity by measuring increase in secreted alkaline phosphatase level by spectrophotometric method
Toll-like receptor 2 (Homo sapiens), sequence (O60603 whole entry): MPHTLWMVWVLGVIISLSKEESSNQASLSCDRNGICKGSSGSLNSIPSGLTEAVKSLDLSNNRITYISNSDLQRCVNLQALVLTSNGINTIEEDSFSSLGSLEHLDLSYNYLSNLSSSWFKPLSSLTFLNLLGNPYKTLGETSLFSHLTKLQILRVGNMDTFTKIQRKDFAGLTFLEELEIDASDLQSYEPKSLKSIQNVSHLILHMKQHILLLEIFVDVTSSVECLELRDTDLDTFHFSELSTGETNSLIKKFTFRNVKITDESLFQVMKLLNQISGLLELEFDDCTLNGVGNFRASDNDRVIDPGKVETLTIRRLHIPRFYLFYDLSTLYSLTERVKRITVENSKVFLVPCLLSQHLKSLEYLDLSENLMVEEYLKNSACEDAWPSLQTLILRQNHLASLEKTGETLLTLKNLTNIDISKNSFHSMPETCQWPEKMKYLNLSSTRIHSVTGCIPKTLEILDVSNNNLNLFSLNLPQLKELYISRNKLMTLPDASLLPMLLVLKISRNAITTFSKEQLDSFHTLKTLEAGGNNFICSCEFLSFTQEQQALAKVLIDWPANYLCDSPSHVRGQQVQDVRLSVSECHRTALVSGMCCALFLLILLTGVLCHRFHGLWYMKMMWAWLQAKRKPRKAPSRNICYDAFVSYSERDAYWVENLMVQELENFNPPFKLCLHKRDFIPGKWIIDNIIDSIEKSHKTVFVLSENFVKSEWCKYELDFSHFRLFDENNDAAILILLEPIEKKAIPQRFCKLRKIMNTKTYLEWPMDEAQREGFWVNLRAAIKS
How it was run: (§1)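 HEK293 cells stably co-transfected with the relevant human TLR (2, 3, 4, 5, 7, 8 or 9) plus an NF-κB/AP-1-driven secreted alkaline phosphatase reporter, kept in selection medium. Cells at ~10⁵ cells/ml were exposed to graded concentrations of stimuli in 384-well format, liquid-handler assisted. Supernatant sAP was read at 620 nm with an alkaline phosphatase-specific chromogen.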

[2] = molecular target: Toll-like receptor 5 (Homo sapiens) (UniProt O60602); test: Activity at human TLR5 expressed in HEK293 cells co-expressing secreted alkaline phosphatase assessed as induction of NF-kappaB/AP-1 promoter activity by measuring increase in secreted alkaline phosphatase level by spectrophotometric method; how it was run: as §1
Toll-like receptor 5 (Homo sapiens), sequence (O60602 whole entry): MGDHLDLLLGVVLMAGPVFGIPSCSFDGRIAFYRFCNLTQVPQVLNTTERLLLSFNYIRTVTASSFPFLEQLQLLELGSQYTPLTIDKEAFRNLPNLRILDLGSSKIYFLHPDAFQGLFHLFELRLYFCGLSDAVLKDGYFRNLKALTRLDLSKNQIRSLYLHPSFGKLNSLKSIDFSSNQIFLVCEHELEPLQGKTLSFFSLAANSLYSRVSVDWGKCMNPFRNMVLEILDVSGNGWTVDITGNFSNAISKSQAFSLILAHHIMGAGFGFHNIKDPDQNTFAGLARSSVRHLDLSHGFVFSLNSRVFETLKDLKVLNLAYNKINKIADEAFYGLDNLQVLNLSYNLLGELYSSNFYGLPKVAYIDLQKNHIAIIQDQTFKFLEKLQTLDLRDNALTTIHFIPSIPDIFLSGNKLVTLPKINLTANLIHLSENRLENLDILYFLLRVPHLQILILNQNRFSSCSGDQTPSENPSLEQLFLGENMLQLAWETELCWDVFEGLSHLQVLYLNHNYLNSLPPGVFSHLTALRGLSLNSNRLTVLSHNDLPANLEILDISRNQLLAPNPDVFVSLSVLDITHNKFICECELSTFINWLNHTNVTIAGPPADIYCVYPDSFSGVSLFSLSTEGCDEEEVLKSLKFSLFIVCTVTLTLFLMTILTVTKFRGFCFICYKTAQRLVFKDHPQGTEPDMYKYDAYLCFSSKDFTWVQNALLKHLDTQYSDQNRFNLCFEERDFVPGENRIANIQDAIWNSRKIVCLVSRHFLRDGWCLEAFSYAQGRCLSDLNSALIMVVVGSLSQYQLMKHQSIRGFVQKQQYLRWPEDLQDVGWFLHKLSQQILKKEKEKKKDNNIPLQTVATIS

[3] = molecular target: T1, Toll-like receptor 9 (Homo sapiens) (UniProt Q9NR96); test: Activity at human TLR9 expressed in HEK293 cells co-expressing secreted alkaline phosphatase assessed as induction of NF-kappaB/AP-1 promoter activity by measuring increase in secreted alkaline phosphatase level by spectrophotometric method; how it was run: as §1
T1 sequence (whole entry): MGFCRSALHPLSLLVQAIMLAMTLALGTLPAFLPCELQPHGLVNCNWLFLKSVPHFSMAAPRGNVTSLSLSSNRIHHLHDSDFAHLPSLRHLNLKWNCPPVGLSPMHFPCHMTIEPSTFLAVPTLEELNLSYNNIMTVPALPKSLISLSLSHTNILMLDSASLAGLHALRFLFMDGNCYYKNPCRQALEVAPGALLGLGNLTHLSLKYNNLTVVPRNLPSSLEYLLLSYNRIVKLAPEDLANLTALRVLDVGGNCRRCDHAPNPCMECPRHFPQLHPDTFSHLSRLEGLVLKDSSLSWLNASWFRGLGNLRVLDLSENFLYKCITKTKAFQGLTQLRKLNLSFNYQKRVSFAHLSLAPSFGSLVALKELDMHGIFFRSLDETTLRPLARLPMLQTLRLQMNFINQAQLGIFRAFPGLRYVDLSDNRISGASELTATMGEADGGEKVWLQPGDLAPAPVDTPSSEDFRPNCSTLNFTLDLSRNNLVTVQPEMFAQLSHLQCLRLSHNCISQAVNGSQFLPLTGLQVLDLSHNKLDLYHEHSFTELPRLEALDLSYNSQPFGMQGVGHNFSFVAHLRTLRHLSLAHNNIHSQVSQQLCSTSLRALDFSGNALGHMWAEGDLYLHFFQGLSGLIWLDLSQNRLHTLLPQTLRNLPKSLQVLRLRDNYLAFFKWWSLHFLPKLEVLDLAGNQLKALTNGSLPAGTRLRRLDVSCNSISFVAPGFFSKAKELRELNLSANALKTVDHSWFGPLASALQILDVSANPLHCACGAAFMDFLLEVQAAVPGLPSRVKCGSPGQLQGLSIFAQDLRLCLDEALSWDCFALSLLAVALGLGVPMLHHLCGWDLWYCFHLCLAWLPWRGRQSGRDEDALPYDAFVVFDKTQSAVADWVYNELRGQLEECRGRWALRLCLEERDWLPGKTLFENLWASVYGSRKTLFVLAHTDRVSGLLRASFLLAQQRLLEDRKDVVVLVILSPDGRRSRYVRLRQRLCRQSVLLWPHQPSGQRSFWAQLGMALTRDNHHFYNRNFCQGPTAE

[4] = molecular target: T2, Toll-like receptor 7 (Homo sapiens) (UniProt Q9NYK1); test: Agonist activity at human TLR7 expressed in HEK293 cells co-expressing secreted alkaline phosphatase assessed as induction of NF-kappaB/AP-1 promoter activity by measuring increase in secreted alkaline phosphatase level at 100 uM by spectrophotometric method
T2 sequence (whole entry): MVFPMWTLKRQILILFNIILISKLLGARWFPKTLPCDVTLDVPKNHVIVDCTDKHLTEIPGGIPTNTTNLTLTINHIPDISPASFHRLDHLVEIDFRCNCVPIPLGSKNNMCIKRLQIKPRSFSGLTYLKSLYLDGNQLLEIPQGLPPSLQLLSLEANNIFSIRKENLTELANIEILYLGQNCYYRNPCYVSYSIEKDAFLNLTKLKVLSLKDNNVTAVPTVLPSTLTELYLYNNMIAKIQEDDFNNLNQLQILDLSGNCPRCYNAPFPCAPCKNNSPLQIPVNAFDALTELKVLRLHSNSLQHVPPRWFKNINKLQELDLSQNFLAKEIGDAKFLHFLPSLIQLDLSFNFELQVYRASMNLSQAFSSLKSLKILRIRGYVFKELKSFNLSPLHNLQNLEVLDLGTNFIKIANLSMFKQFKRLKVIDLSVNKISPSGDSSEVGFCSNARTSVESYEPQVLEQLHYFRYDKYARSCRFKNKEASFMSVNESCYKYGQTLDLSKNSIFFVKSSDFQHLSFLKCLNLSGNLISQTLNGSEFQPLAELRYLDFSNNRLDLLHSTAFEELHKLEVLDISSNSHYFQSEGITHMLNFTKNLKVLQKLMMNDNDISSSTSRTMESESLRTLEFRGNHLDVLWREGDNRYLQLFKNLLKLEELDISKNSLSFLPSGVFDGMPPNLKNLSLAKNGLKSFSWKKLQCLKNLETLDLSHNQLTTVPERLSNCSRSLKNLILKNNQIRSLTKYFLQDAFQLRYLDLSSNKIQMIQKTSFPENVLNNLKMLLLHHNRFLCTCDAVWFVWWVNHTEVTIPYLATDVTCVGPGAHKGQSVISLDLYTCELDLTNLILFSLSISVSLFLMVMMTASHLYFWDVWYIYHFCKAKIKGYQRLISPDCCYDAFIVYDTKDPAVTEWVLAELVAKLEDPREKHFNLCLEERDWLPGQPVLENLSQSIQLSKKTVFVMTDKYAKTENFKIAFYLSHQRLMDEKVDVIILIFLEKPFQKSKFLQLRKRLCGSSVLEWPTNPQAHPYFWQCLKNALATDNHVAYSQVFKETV

Measured: Activity

CCCCNc1nc(N)nc(C)c1CCCn1ccc2ccccc21
inactive: [1] | [2] | [3]

CCCCNc1nc(N)nc(C)c1C#CCN1CCOCC1
inactive: all assays above

CCCCNc1nc(N)nc(C)c1CCCn1cccn1
inactive: [1] | [2] | [3]

CCCCCc1c(C)nc(N)nc1NCCCC
inactive: [1] | [2] | [3]

CCCCNc1nc(N)nc(C)c1CCCN(C)C
inactive: [1] | [2] | [3]

CCCCNc1nc(N)nc(C)c1C
inactive: [1] | [2] | [3]

CCCCNc1nc(N)nc(C)c1C#CCN1CCCCC1
inactive: all assays above

CCCCNc1nc(N)nc(C)c1CCCN1CCOCC1
inactive: [1] | [2] | [3]

CCCCNc1nc(N)nc(C)c1CCCN1CCN(c2ccccc2)CC1
inactive: [1] | [2] | [3]

CCCCNc1nc(N)nc(C)c1CCCN1CCSCC1
inactive: [1] | [2] | [3]

CCCCNc1nc(N)nc(C)c1CCCN(CC)CC
inactive: all assays above

CCCCNc1nc(N)nc(C)c1CCCN(C)CCOC
inactive: [1] | [2] | [3]

CCCCNc1nc(N)nc(C)c1CCCC
inactive: [1] | [2] | [3]

CCCCNc1nc(N)nc(C)c1CCCC(C)(C)O
inactive: [1] | [2] | [3]

CCCCNc1nc(N)nc(C)c1CC
inactive: [1] | [2] | [3]

CCCCNc1nc(N)nc(C)c1C#C[Si](C)(C)C
inactive: all assays above

CCCCNc1nc(N)nc(C)c1CCCCN1CCOCC1
inactive: [1] | [2] | [3]

CCCCNc1nc(N)nc(C)c1CCCC1CCCCC1
inactive: [1] | [2] | [3]

CCCCNc1nc(N)nc(C)c1CCCCO
inactive: [1] | [2] | [3]

C#Cc1c(C)nc(N)nc1NCCCC
inactive: all assays above

CCCCNc1nc(N)nc(C)c1CCCN1CCCC1
inactive: [1] | [2] | [3]

CCCCNc1nc(N)nc(C)c1CCCn1cncn1
inactive: [1] | [2] | [3]

CCCCNc1nc(N)nc(C)c1CCCn1c(C)nc2ccccc21
inactive: [1] | [2] | [3]

CCCCNc1nc(N)nc(C)c1CCCN1C(=O)c2ccccc2C1=O
inactive: [1] | [2] | [3]

CCCCNc1nc(N)nc(C)c1CCCN1CCCCC1
inactive: [1] | [2] | [3]

CCCC#Cc1c(C)nc(N)nc1NCCCC
inactive: all assays above

CCCCNc1nc(N)nc(C)c1CCc1ccccc1
inactive: [1] | [2] | [3]

CCCCNc1nc(N)nc(C)c1CCCN1CCN(C)CC1
inactive: [1] | [2] | [3]

CCCCNc1nc(N)nc(C)c1CCCc1ccccc1
inactive: [1] | [2] | [3]

CCCCNc1nc(N)nc(C)c1CCCN1CCNCC1
inactive: [1] | [2] | [3]

CCCCNc1nc(N)nc(C)c1CCCCCc1ccccc1
inactive: [1] | [2] | [3]

CCCCNc1nc(N)nc(C)c1CCC(C)(C)O
inactive: [1] | [2] | [3]

CCCCNc1nc(N)nc(C)c1CCCN1CCN(C(=O)OC(C)(C)C)CC1
inactive: all assays above

CCCCNc1nc(N)nc(C)c1CCCN1Cc2ccccc2C1
inactive: [1] | [2] | [3]

CCCCNc1nc(N)nc(C)c1C#CCc1ccccc1
inactive: all assays above

CCCCNc1nc(N)nc(C)c1CCCCc1ccccc1
inactive: [1] | [2] | [3]

CCCCNc1nc(N)nc(C)c1CCCN1CCCCCC1
inactive: [1] | [2] | [3]
